Compound activity (PubChem)
CHRM5 antagonist: CHRM5 antagonism in calcium assay; P08912; 360,000 tested, 0.59% active; CHO-hM5 cells, Fluo-8 calcium fluorescence, ACh EC80; inhibition, % at 3 µM;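 active = inhibition above a per-plate cutoff, the mean of that plate's test compounds plus 3 SD, cut at about 27% in these data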
M4 ag: agonists of human muscarinic M4 receptor (CHRM4); 360,000 tested, 0.14% active; CHO-K1 hM4/Gqi5, Fluo-8 calcium fluorescence; vehicle 0%, full acetylcholine response 100%; P08173; AID 624127; activation, % at 3 µM;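 active = activation above the run mean over all test wells plus 3 SD, cut at about 32% in these data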;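 also: peak over basal fluorescence ratio per well then scaled between controls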
Target sequence (P08173 whole entry, looked up): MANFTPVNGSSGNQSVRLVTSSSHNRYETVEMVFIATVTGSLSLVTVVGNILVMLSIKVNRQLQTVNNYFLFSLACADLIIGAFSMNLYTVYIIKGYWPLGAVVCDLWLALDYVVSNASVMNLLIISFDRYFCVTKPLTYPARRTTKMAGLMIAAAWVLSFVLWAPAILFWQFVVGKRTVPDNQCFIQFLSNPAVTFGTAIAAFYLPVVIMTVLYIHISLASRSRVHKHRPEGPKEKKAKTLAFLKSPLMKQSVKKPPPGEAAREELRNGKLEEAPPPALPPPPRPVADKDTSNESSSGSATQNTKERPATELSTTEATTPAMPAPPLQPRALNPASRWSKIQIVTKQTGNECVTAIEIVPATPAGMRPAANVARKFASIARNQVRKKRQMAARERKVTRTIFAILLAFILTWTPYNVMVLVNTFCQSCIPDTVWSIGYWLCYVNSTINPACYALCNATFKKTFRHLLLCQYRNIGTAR
M4 antag: CHRM4 antagonism in calcium assay; inhibition, % at 3 µM; CHO-hM4 cells, ACh EC80, Fluo-8 calcium fluorescence; 360,000 tested, 0.73% active; AID 624125;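 active = inhibition above its plate's cutoff, the mean inhibition of sample wells plus 3 SD, cut at about 27% in these data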
CHRM4 PAM: potentiates acetylcholine response at human M4 receptor | P08173 | CHO-K1 hM4/Gqi5, Fluo-8 calcium fluorescence, ACh EC20; 0% = ACh EC20, 100% = maximal ACh | activation, % at 3 µM | 360,000 tested, 0.4% active | AID 624126;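 active = activation above its plate's cutoff, the mean activation of sample wells plus 3 SD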
M5 ag: agonists of human muscarinic M5 receptor (CHRM5); activation, % at 3 µM; CHO-K1 hM5 cells, Fluo-8 calcium fluorescence; 0% DMSO wells, 100% maximal acetylcholine response; 360,000 tested, 0.19% active;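 active = activation above the run's mean over test compounds plus 3 SD, cut at about 23% in these data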;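 also: signal is peak over basal fluorescence ratio across the kinetic read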
M5 PAM: CHRM5 positive allosteric modulation; P08912; CHO-K1 hM5, Fluo-8 calcium, ACh EC20 PAM; 0% = ACh EC20, 100% = ACh EC100; activation, % at 3 µM; 360,000 tested, 0.3% active; AID 624038;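 active = activation above the run cutoff, the mean activation of all test compounds plus 3 SD, cut at about 18% in these data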
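System – CHO-K1 hM5 cells · Compound – 3 µM, single dose · Incubation – compound preincubation 140 s before EC20 acetylcholine addition · Technique – Fluo-8 calcium fluorescence · Measure – Max/basal fluorescence ratio as % of EC20–EC100 ACh window · Benchmarks – low control EC20 acetylcholine (0%), high control EC100 acetylcholine (100%) · Replication – singlicate, one well per test compound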
Large screens that a line does not name were inactive. The list is not random: actives were taken first. Their share in the collection is about 1.8%.

COC(=O)C1=C(c2ccc(F)cc2OCc2ccccc2)C[C@@H]2CC[C@H]1N2C(=O)N1CCC(O)(c2ccc(Cl)cc2)CC1	none
O=[N+]([O-])c1cc([As](=O)(O)O)ccc1O	M5 ag 36
C=C1C(C)C2C(Cc3ccccc3)NC(=O)C23C(OC(C)=O)C=CC(C)(O)CC(C)CC=CC3C1O (configuration not stated)	M5 PAM 21
O=C(COC(=O)c1cc(Br)cc(Br)c1O)NC12CC3CC(CC(C3)C1)C2	none
CC(=O)OC(C)(C)/C=C/C(=O)[C@](C)(O)C1[C@H](O)C[C@@]2(C)C3CC=C4C(C[C@H](O)C(=O)C4(C)C)[C@]3(C)C(=O)C[C@]12C (some centres not stated)	CHRM4 PAM 24
CCCC(=O)OCC[N+](C)(C)C	M5 ag 42
COc1ccc(OC(=O)N(C)C[C@H]2OCc3cnnn3CCCC(=O)N([C@H](C)CO)C[C@H]2C)cc1	none
O=C(c1cccs1)c1cn(Cc2ccccc2Cl)c2ccccc12	M5 PAM 21
C[N+]1(C)C2CCC1CC(OC(=O)c1c[nH]c3ccccc13)C2 (configuration not stated)	none
C#CC[N+]1(C)[C@@H]2CC[C@H]1CC(OC(=O)C(CO)c1ccccc1)C2 (some centres not stated)	CHRM5 antagonist 98, M4 antag 99
O=C1NCN(c2ccccc2)C12CCN(C(c1cccc3ccccc13)c1nnnn1C1CCCC1)CC2 (configuration not stated)	none
CN1CCN(c2ccc([N+](=O)[O-])c(Sc3ccccn3)c2)CC1	M5 PAM 28
C[N+]1(C)[C@@H]2CC[C@H]1CC(OC(=O)[C@@H](CO)c1ccccc1)C2 (some centres not stated)	CHRM5 antagonist 99, M4 antag 99
CC(C)(O)/C=C/C(=O)C(C)(O)C1C(O)CC2(C)C3CC=C4C(C=C(O)C(=O)C4(C)C)C3(C)C(=O)CC12C (configuration not stated)	M5 PAM 19
Oc1c(Cl)cccc1Cc1cc(Cl)cc(Cl)c1O	CHRM5 antagonist 30
COC(=O)C1=C(c2cccc(OCc3ccccc3)c2)C[C@@H]2CC[C@H]1N2C(=O)NCCc1ccc(F)cc1	M4 antag 40
COc1cccc(-n2c(C)nc3ccccc3c2=O)c1	CHRM4 PAM 27
O=C(Nc1ccc(Cl)cc1)O/N=C(\c1ccccc1)c1ccccn1	CHRM5 antagonist 33
NC(N)=Nc1ccc2[nH]c3c(c2c1)C[C@@]1(O)[C@H]2Cc4ccc(O)c5c4[C@@]1(CCN2CC1CC1)C3O5 (some centres not stated)	none
COC(=O)C1=C(c2ccc(S(C)(=O)=O)cc2)C[C@@H]2CC[C@H]1N2C	none
CON(C)C(=O)Nc1ccc(Cl)cc1	none
C[C@]12CC[C@@H](O)C[C@@H]1CC[C@@H]1[C@@H]2CC[C@]2(C)C(=O)[C@H](O)C[C@@H]12	none
Brc1ccc2[nH]cc(C=NN3CCCCCC3)c2c1	none
CC1(C)CSC(=NCc2ccccc2)N1	M4 ag 64, M5 ag 26
COc1ccc(CC2C(=O)NC(C)C(=O)N(C)C3C(=O)N(C)C(Cc4ccc(O)c(c4)Oc4ccc(cc4)C3O)C(=O)NC(C)C(=O)NC(C)C(=O)N2C)cc1 (configuration not stated)	none
CN(C)c1ccc(/C=C/[N+](=O)[O-])cc1	CHRM5 antagonist 55, M5 ag 35
NNC(N)=O	none
COc1ccc(OCC#CCN2CCC(C)CC2)cc1	none
CN1CCCN(C(=O)COc2ccccc2Br)CC1	none
CCOC(=O)c1c(NS(=O)(=O)c2ccccc2)n(CCCOC)c2nc3ccccc3nc12	CHRM4 PAM 23
COc1ccc(-n2c(-c3ccccc3F)nc3ccccc3c2=O)cc1	none
CN1/C(=C\C=C2C(=O)NC(=O)NC2=O)C(C)(C)c2ccccc21	none
COC(=O)C1=C(c2ccc(F)cc2F)C[C@@H]2CC[C@H]1N2C	M4 antag 29
C[N+]1(C)CCC(OC(=O)C(c2ccccc2)c2ccccc2)CC1	CHRM5 antagonist 99, M4 antag 98
CC(N)Cc1cn(Cc2ccccc2)c2ccccc12 (configuration not stated)	none
C[N+]1(C)C2CC(OC(=O)[C@H](CO)c3ccccc3)CC1C1OC12 (some centres not stated)	CHRM5 antagonist 99 (no result: M4 ag, M4 antag, CHRM4 PAM)
C=CCn1c(O)c(C(C)=Nc2ccc(NC(C)=O)cc2)c(=O)[nH]c1=O	CHRM4 PAM 21
CS(=O)(=O)c1ccc(C2=C(CNC(=O)c3cccnc3)[C@H]3CC[C@@H](C2)N3Cc2ccccc2)cc1	none
N#Cc1ccccc1Cn1cc(C(=O)c2cccs2)c2ccccc21	none
CC[N+]12CCC(CC1)C(=C(c1ccccc1)c1ccccc1)C2	CHRM5 antagonist 99, M4 antag 97
COC(=O)C1=C(c2ccccc2)C[C@@H]2CC[C@H]1N2C	CHRM5 antagonist 63
COc1ccc(-n2c(/C=C3/C(=O)Nc4ccccc43)nc3ccccc3c2=O)cc1	M4 antag 97
C=C1C(=O)O[C@@H]2C[C@@H](C)[C@@H]3C=CC(=O)[C@@]3(C)[C@@H](OC(=O)CC(=O)O[C@H]3[C@@H]4C(=C)C(=O)O[C@@H]4C[C@@H](C)[C@@H]4C=CC(=O)[C@]43C)[C@H]12	M4 antag 39
CCN(CCCl)c1cc(CN(C)C)cc(NC(=O)c2ccc(C(=O)Nc3cc(CN(C)C)cc(N(CC)CCCl)c3)cc2)c1	none
CCN1/C(=C/C=C/C2=[N+](CC)c3ccccc3C2(C)C)C(C)(C)c2ccccc21	CHRM5 antagonist 97, M4 ag 365, M4 antag 95, M5 ag 501
Clc1ccc(OCC#CCN2CCCCCC2)cc1	CHRM5 antagonist 35, M4 antag 33
Cc1ccc(OC(=O)N(C)C[C@H]2OCc3cnnn3CCCC(=O)N([C@H](C)CO)C[C@@H]2C)cc1	none
COc1cc(/C=C/c2nc3ccccc3c(=O)n2-c2ccc(O)cc2)ccc1O	M4 antag 29
C[N+]1(C)C2CC[C@H]1CC(OC(=O)C(CO)c1ccccc1)C2 (some centres not stated)	CHRM5 antagonist 99, M4 antag 99
COC(=O)C1=C(c2ccc(F)cc2OCc2ccccc2)C[C@@H]2CC[C@H]1N2C(=O)N1CCC(C)CC1	M4 antag 38
CC(C#N)CCC#N (configuration not stated)	none
